Bioassay records (PubChem)
ERb coact inh = blocks coactivator binding to human estrogen receptor beta; 1.3% of 86,000 active; inhibition, % at 25.6 µM; Q92731; TR-FRET ER-beta LBD / SRC1-Cy5 peptide binding; receptor agonist-loaded with 1 µM estradiol;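 active means compounds whose percent inhibition of the receptor-coactivator binding signal exceeds about 50% in the single-dose screen, limit read from the data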;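 further: 0% = receptor plus peptide wells without compound and 100% = peptide-only wells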
Target sequence (Q92731 whole entry, looked up, the tested form may be a part): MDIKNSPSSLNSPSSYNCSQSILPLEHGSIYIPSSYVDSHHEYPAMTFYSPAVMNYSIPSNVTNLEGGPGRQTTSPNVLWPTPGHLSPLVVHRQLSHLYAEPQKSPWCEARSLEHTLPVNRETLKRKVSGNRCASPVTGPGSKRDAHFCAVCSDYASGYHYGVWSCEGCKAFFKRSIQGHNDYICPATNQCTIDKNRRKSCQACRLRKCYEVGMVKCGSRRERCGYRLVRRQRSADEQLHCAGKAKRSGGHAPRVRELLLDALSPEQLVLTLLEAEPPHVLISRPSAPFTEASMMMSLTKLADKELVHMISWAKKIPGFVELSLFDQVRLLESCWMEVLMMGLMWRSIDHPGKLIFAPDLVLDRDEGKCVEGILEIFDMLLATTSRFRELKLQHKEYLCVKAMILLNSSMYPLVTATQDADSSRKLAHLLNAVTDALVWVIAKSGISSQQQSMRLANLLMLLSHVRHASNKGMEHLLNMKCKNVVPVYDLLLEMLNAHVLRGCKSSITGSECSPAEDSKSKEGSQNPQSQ
BAP1 block = inhibitors of human BAP1 deubiquitinase. Q92560. 0.48% of 72,000 active. calls only at 20 µM. recombinant BAP1, Ub-AMC hydrolysis fluorescence kinetic; stronger effect = lower value;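 active means activity remaining at or below 50% of control, provided the compound also passes the data quality filters; inactive means the rest, including low values that fail the filters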;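 further: 100% = DMSO wells rate and 0% = substrate alone blank rate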
SF-1 act = activators of human nuclear receptor SF-1; activation, % at 10 µM; CHO-K1 Gal4-SF-1 LBD luciferase reporter; % increase over DMSO SF-1-specific signal; Q13285; AID 522; 1.9% of 65,000 active;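 active means activation above the mean activation of all tested compounds plus 3 SD, cut at about 50% in these data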
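System: CHO-K1 cells with Gal4–hSF-1 LBD chimera plus Gal4-driven luciferase; quantity: 4,000 CHO-K1 cells per well; compound: one dose, 10 µM compound, 1% DMSO; times: 20 h compound treatment, 37 °C; measured by: SteadyLite luciferase luminescence; read-out: percent activation versus DMSO; benchmarks: DMSO and mock-transfected background; replicates: one test per compound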
ERa coact inh = blocks coactivator binding to human estrogen receptor alpha. P03372. TR-FRET ER-alpha LBD / SRC-1 peptide, estradiol-bound. inhibition, % at 25.6 µM. 1.7% of 86,000 active. AID 629; in the data active means inhibition above about 50%;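 further: 0% = receptor plus peptide control and 100% = peptide only without receptor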
RORA act = activators of human nuclear receptor RORA; P35398; CHO-K1 Gal4-RORA LBD luciferase reporter, luminescence; percent increase over mock-subtracted basal signal; activation, % at 10 µM; 1.5% of 65,000 active;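 active means activation above the mean of all tested compounds plus 3 SD, cut at about 49% in these data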;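 further: 0% = DMSO-treated RORA cells and 100% = added signal equal to DMSO minus mock-transfected cells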
ERa SRC1 pot = ER-alpha (human) coactivator binding potentiation. P03372. TR-FRET ERalpha-LBD/SRC-Cy5 coactivator binding, 2 h; 100 = basal binding, no effect. coactivator binding (% of control), % at 25.6 µM. 1.3% of 86,000 active. AID 639; in the data active means activity above about 200%;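 further: binding measured in presence of low estradiol as agonist stimulus; 0% = peptide alone without receptor and 100% = receptor with peptide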
Numbers without * were called inactive; i = inactive; x = no result shown; + = active, no number; [ ] = another dose, or the depositor's remark. This is a sample that favours compounds with a hit; in the whole collection about 5.1% have one here.

SMILES	ERb coact inh	BAP1 block	SF-1 act	ERa coact inh	RORA act	ERa SRC1 pot
CC(=O)Nc1nc2cc3c(cc2s1)OCO3	-4.8	i	38.7	0.8	71.8*	116.2
COC(=O)c1ccc(NC(=O)c2sc3nc(-c4ccccc4)cn3c2C)cc1	42.5	x	-37.6	39.3	-38.7	537.3*[fluorescence artefact?]
Cc1ccc(Cn2c(=N)c(C(=O)NCc3ccco3)cc3c(=O)n4ccccc4nc32)cc1	56.4*[fluorescence artefact?]	x	0.8	83.1*[fluorescence artefact?]	1.6	15.0
CCOC(=O)c1sc(C)c2c(=O)n(CC(=O)c3ccc(Br)cc3)nnc12	58.6*[fluorescence artefact?]	x	x	-1.9	x	111.7
O=C(CSc1nnc(Nc2ccccc2F)s1)NCc1ccco1	69.3*	x	-13.9	81.4*[fluorescence artefact?]	-11.7	97.1
COc1ccc(-c2nnc(SCC(=O)N3CCOCC3)o2)cc1	0.8	i	37.8	12.5	73.0*	117.2
O=c1oc2ccc([N+](=O)[O-])cc2cc1-c1csc(Nc2ccccc2F)n1	x	i	x	x	x	x
Cc1ccc(C)c(NC(=O)Cn2nc(C)c3ccccc3c2=O)c1	3.2	i	-1.4	18.1	-12.9	295.8*[fluorescence artefact?]
CCc1c(C#N)c(N)nc(SCC(=O)OCc2ccccc2)c1C#N	27.5	i	2.4	26.0	-6.0	206.8*[fluorescence artefact?]
CCOc1ccc(NC(=O)CCCc2cc(-c3ccc(OCC)cc3)on2)cc1	17.5	x	x	25.1	x	204.3*
Cc1cc(C)c(C(=O)CSc2nnc(-c3ccccc3Br)o2)cc1C	16.7	i	-0.4	3.6	-7.2	273.4*[fluorescence artefact?]
C=CCNc1nc(-c2ccc(OC)cc2OC)cs1	4.4	i	102.5*	4.7	51.5*	118.5
O=C1c2ccccc2-c2onc3ccc(Sc4ccccc4)c1c23	x	i	x	x	x	x
CSc1cccc(NC(=O)COc2ccccc2)c1	-3.2	i	0.9	-12.4	-13.1	114.9
CC(C)(C)c1ccc(OCC(=O)Nc2ccc(Cl)cn2)cc1	x	i	x	x	x	x
CCN(CC)c1ccc2cc(-c3nnc(-c4ccc(Br)cc4)o3)c(=O)oc2c1	32.7	x	x	33.1	x	209.6*
O=C(NCc1ccccn1)c1ccc(/C=N/O)nc1	65.8*[fluorescence artefact?]	i	3.0	1.1	12.7	92.1
COC(=O)c1ccc(Cn2nnc3c(sc4nc(N5CCOCC5)c5c(c43)CCCC5)c2=O)o1	-1.8	i	-16.3	-4.7	10.5	106.4
COC(=O)c1cc2nc(-c3ccccc3)cc(C)n2n1	21.8	x	-18.2	10.7	-6.5	94.3
CCOC(=O)c1ccc(N2C(=O)c3n[nH]c(C)c3C2c2ccc(OC)c(OC)c2)cc1 (configuration not stated)	1.9	i	3.8	0.6	9.8	112.1
Cc1cccc(-n2ncc3c(NCc4cccs4)ncnc32)c1	-11.1	i	21.9	1.2	46.3	101.8
Cc1ccc(C(=O)Nc2sc3c(c2C(=O)NCc2ccco2)CCCC3)cc1	9.6	x	x	7.1	x	141.4
O=C(O)c1nc2ccccc2nc1C(=O)O	10.9	i	57.8*	0.8	44.3	116.8
O=C(NCCN1C(=O)C2C3C=CC(C3)C2C1=O)Nc1ccc(Br)cc1 (configuration not stated)	1.9	i	83.7*	-3.2	84.3*	121.7
Cc1c(C(=O)NCC(C)C)sc2nc(-c3ccc(F)cc3)cn12	3.0	i	37.0	3.8	70.9*	109.5
SMILES	ERb coact inh	BAP1 block	SF-1 act	ERa coact inh	RORA act	ERa SRC1 pot
O=C(c1cc(-c2ccc(Cl)c(Cl)c2)on1)N1CCCC1	3.7	i	45.6	-0.1	59.9*	120.0
Cc1oc(C(=O)O)cc1COc1cccc2cccnc12	59.0*[fluorescence artefact?]	i	-1.4	19.6	14.8	98.7
Cc1cccc(-n2ncc3c(NCc4ccco4)ncnc32)c1	-2.8	i	93.2*	-10.6	71.7*	91.2
O=C1c2ccccc2C(=O)N1CCCCCCN1CCN(c2cccc(Cl)c2)CC1	x	i	x	x	x	x
BrC12CC3CC(C1)CC(Br)(C3)C2	x	i	x	x	x	x
COC(=O)c1cc2occc2n1CC(=O)Nc1ccc(OC)c(OC)c1OC	x	i	5.6	x	-20.0	x
